Assay results from ChEMBL document CHEMBL4177701, “A novel series of enoyl reductase inhibitors targeting the ESKAPE pathogens, Staphylococcus aureus and Acinetobacter baumannii” (Bioorg Med Chem, 2018).
pIC50, pKi: −log10 of the molar value. ≈ marks a conversion by molar mass, not a printed value. Calls of active or inactive are those of the source. No cut-off for these calls is given here.

Key:
[1] = tested on: Staphylococcus aureus; assay: Antibacterial activity against Staphylococcus aureus RN4220 over-expressing FabI by microbroth dilution method; type: functional
Procedure, shortened: (§1)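 Broth microdilution MIC; reported value is mean of at least two runs, within two-fold experimental uncertainty.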

[2] = tested on: Staphylococcus aureus; assay: Antibacterial activity against Staphylococcus aureus RN4220 by microbroth dilution method; type: functional; procedure, shortened: as §1
[3] = tested on: Acinetobacter baumannii; assay: Antibacterial activity against Acinetobacter baumannii 2208 ATCC 19606 by microbroth dilution method; type: functional; settings: ATCC 19606 = CIP 70.34 = JCM 6841 2208
Procedure, shortened: (§2)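 Microbroth dilution MIC; each value is the mean of at least two runs, within two-fold experimental uncertainty.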

[4] = tested on: Escherichia coli; assay: Antibacterial activity against Escherichia coli BW25113 mutant by microbroth dilution method; type: functional; procedure, shortened: as §1
[5] = Competitive inhibition of Acinetobacter baumannii 2208 ATCC 19606 FabI using crotonyl-CoA as substrate in presence of NADPH/NADH after 10 mins by fluorescence assay; parameters: species or system Acinetobacter baumannii ATCC 19606 = CIP 70.34 = JCM 6841
[6] = tested on: Staphylococcus aureus; assay: Antibacterial activity against methicillin-resistant Staphylococcus aureus subsp. aureus Rosenbach ATCC 43300 by microbroth dilution method; type: functional; procedure, shortened: as §1
[7] = target: T1, Enoyl-[acyl-carrier-protein] reductase [NADPH] FabI (Staphylococcus aureus) (UniProt Q6GI75); assay: Binding affinity to Staphylococcus aureus subsp. aureus Rosenbach ATCC 43300 FabI by SPR assay
T1 sequence (whole entry): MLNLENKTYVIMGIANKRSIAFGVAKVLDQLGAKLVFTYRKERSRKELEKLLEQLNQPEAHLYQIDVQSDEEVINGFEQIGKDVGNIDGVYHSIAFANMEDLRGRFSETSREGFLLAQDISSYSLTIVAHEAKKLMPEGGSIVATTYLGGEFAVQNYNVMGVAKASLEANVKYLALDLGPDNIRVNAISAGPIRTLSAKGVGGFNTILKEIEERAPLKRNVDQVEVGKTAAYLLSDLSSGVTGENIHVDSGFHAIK

[8] = tested on: Acinetobacter baumannii ATCC 19606 = CIP 70.34 = JCM 6841; assay: Binding affinity to Acinetobacter baumannii 2208 ATCC 19606 FabI by SPR assay
[9] = Inhibition of Acinetobacter baumannii 2208 ATCC 19606 FabI using crotonyl-CoA as substrate in presence of NADPH/NADH after 10 mins by fluorescence assay; parameters: species or system Acinetobacter baumannii ATCC 19606 = CIP 70.34 = JCM 6841
Procedure, shortened: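 AbFabI, 200 nM, in 50 mM MES/100 mM NaCl with 200 μM NADH, 0.1 mg/mL BSA and 0.01% triton. Reaction started with 300 μM crotonyl-CoA. NADH fluorescence read at 340/460 nm. Compounds tested at 0.4 nM–200 μM. Initial 10-min slopes were compared with a DMSO no-compound control. At least two independent experiments, each in duplicate; two-fold uncertainty.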

[10] = target: T2, Enoyl-[acyl-carrier-protein] reductase [NADPH] FabI (Staphylococcus aureus, UniProt Q6GI75); assay: Competitive inhibition of Staphylococcus aureus subsp. aureus Rosenbach ATCC 43300 FabI using crotonyl-CoA as substrate in presence of NADPH/NADH after 10 mins by fluorescence assay
T2 sequence (Q6GI75 whole entry): T1 sequence (whole entry)

[11] = target: T2, Enoyl-[acyl-carrier-protein] reductase [NADPH] FabI; assay: Inhibition of Staphylococcus aureus subsp. aureus Rosenbach ATCC 43300 FabI using crotonyl-CoA as substrate in presence of NADPH/NADH after 10 mins by fluorescence assay
Procedure, shortened: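 SaFabI enzyme, 300 nM, in 50 mM MES/100 mM NaCl with 200 μM NADPH, 0.1 mg/mL BSA, 0.01% triton; started with 400 μM crotonyl-CoA. NADPH fluorescence at 340/460 nm. Compounds 0.4 nM–200 μM. Slopes over first 10 min compared with DMSO control for % inhibition. At least two independent experiments, each in duplicate. Two-fold experimental uncertainty.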

[12] = tested on: Staphylococcus aureus; assay: Antibacterial activity against Staphylococcus aureus Newman by microbroth dilution method; type: functional; procedure, shortened: as §2
[13] = tested on: Escherichia coli; assay: Antibacterial activity against Escherichia coli BW25113 harboring TolC deletion mutant by microbroth dilution method; type: functional; procedure, shortened: as §1
[14] = tested on: Acinetobacter baumannii; assay: Synergistic antibacterial activity against Acinetobacter baumannii 2208 ATCC 19606 assessed as fractional inhibitory concentration in presence of colistin by checkerboard method; type: functional, ATCC 19606 = CIP 70.34 = JCM 6841 2208
[15] = tested on: Acinetobacter baumannii; assay: Synergistic antibacterial activity against Acinetobacter baumannii 2208 ATCC 19606 assessed as colistin MIC by checkerboard method; type: functional; settings: ATCC 19606 = CIP 70.34 = JCM 6841 2208
[16] = tested on: Acinetobacter baumannii; assay: Synergistic antibacterial activity against Acinetobacter baumannii 2208 ATCC 19606 in presence of colistin by checkerboard method; type: functional; settings: ATCC 19606 = CIP 70.34 = JCM 6841 2208

SMILES | Activity [1] | Activity [2] | MIC [3] | MIC [4] | MIC [1] | pKi [5] | MIC [6] | Activity [7] | Activity [8] | pIC50 [9] | pKi [10] | pIC50 [11] | MIC [2] | MIC [12] | MIC [13] | FIC [14] | MIC [15] | MIC [16]
CC[C@H]1OC(=O)[C@H](C)[C@@H](O[C@H]2C[C@@](C)(OC)[C@@H](O)[C@H](C)O2)[C@H](C)[C@@H](O[C@@H]2O[C@H](C)C[C@H](N(C)C)[C@H]2O)[C@](C)(O)C[C@@H](C)C(=O)[C@H](C)[C@@H](O)[C@]1(C)O | Active | Active |  |  |  |  |  |  |  |  |  |  |  |  |  |  |  | 
COc1ccccc1C1CCN(C(=O)Cc2ccc(NC(C)=O)cc2)C1 (racemic) |  |  | > 200 µg/mL | > 200 µg/mL | > 200 µg/mL | < 4.30 | > 200 µg/mL | Active | Active | < 4.00 | < 4.43 | < 4.00 |  |  |  |  |  | 
O=C(N[C@H](CO)[C@H](O)c1ccc([N+](=O)[O-])cc1)C(Cl)Cl | Active | Active |  |  |  |  |  |  |  |  |  |  |  |  |  |  |  | 
COc1ccccc1C1CCN(C(=O)Cc2ccccc2F)C1 (racemic) |  |  | > 200 µg/mL | > 200 µg/mL | 100 µg/mL (≈ 319 µM) | 5.96 | 100 µg/mL (≈ 319 µM) | Active | Active | 5.68 | 5.77 |  | 50 µg/mL (≈ 160 µM) | 160 µM |  |  |  | 
CC(=O)Nc1ccc(/C=C/C(=O)N2CCC(c3nccs3)C2)cn1 (racemic) |  |  | > 200 µg/mL | > 200 µg/mL |  | 5.00 | > 200 µg/mL | Active | Active | 4.70 | 5.77 |  | > 200 µg/mL | > 200 µg/mL | > 200 µg/mL | 1 | 0.39 µg/mL | 100 µg/mL
O=C(Cc1cccc(F)c1F)N1CCC(c2ccc3c(c2)OCO3)C1 (racemic) |  |  | > 200 µg/mL | > 200 µg/mL |  | 5.16 | > 200 µg/mL | Active | Active | 4.86 | 5.70 |  | > 200 µg/mL |  |  |  |  | 
COc1ccccc1C1CCN(C(=O)Cc2cccc(F)c2F)C1 (racemic) |  |  | > 200 µg/mL | > 200 µg/mL | > 200 µg/mL | 5.43 | 100 µg/mL (≈ 302 µM) | Active | Active | 5.13 | 5.96 |  | 100 µg/mL (≈ 302 µM) | 100 µg/mL |  |  |  | 
CC(=O)Nc1ccc(/C=C/C(=O)N2CCC(c3ccccc3)C2)cn1 (racemic) |  |  | > 200 µg/mL |  | > 200 µg/mL | 6.70 | > 200 µg/mL | Active | Active | 6.33 | 6.40 |  | > 200 µg/mL | > 200 µg/mL | 12.5 µg/mL (≈ 37.3 µM) |  | 3.1 µg/mL | 
CN(C)[C@@H]1C(O)=C(C(N)=O)C(=O)[C@@]2(O)C(O)=C3C(=O)c4c(O)cccc4[C@@](C)(O)[C@H]3C[C@@H]12 | Active | Active |  |  |  |  |  |  |  |  |  |  |  |  |  |  |  | 
O=C(Cc1ccccc1F)N1CCC(c2ccc3c(c2)OCO3)C1 (racemic) |  |  | > 200 µg/mL | > 200 µg/mL | > 200 µg/mL | 4.80 | > 200 µg/mL | Active | Active | 4.49 | 6.00 |  |  |  |  |  |  | 
COc1ccc(C2CCN(C(=O)/C=C/c3ccc(NC(C)=O)nc3)C2)cc1 (racemic) |  |  | > 200 µg/mL | > 200 µg/mL | > 200 µg/mL | < 4.00 |  | Active | Active | < 3.70 | 5.89 | 5.44 |  |  |  |  |  | 
O=C(Cc1ccccc1Cl)N1CCC(c2nccs2)C1 (racemic) |  |  | > 200 µg/mL | > 100 µg/mL | > 200 µg/mL | 5.15 | 100 µg/mL (≈ 326 µM) | Active | Active | 4.85 | 5.66 |  |  | 163 µM | > 100 µg/mL | 0.75 | 0.39 µg/mL | 50 µg/mL
O=C(Cc1c(F)cccc1F)N1CCC(c2ccc3c(c2)OCO3)C1 (racemic) |  |  | > 200 µg/mL | > 200 µg/mL | > 200 µg/mL | 4.57 | > 200 µg/mL | Active | Active | 4.27 | 6.05 |  |  |  |  |  |  | 
COc1ccc(C2CCN(C(=O)Cc3ccccc3Cl)C2)cc1 (racemic) |  |  | > 200 µg/mL |  |  | < 4.00 | > 200 µg/mL | Active | Active | < 3.70 | 5.34 |  | > 200 µg/mL |  | > 200 µg/mL |  |  | 
CC(=O)Nc1ccc(/C=C/C(=O)N2CCC(c3ccccn3)C2)cn1 (racemic) |  |  | > 200 µg/mL | > 200 µg/mL |  | 5.44 | > 200 µg/mL | Active | Active | 5.15 | 4.98 |  | > 200 µg/mL | > 200 µg/mL | > 200 µg/mL | 1 | 0.39 µg/mL | 100 µg/mL
CN[C@@H]1[C@H](O[C@H]2[C@H](O[C@H]3[C@H](O)[C@@H](O)[C@H](N=C(N)N)[C@@H](O)[C@@H]3N=C(N)N)O[C@@H](C)[C@]2(O)C=O)O[C@@H](CO)[C@H](O)[C@H]1O | Active | Active |  |  |  |  |  |  |  |  |  |  |  |  |  |  |  | 
CC(=O)Nc1ccc(/C=C/C(=O)N2CCC(c3ccc4c(c3)OCO4)C2)cn1 (racemic) |  |  | > 200 µg/mL | > 200 µg/mL | > 200 µg/mL | 5.37 | > 200 µg/mL | Active | Active | 5.07 | 6.40 |  |  |  | > 200 µg/mL |  | 1.56 µg/mL | 
